Assays:
Homo sapiens [1] = species: Homo sapiens; assay: Selectivity index, ratio of Ki for inhibition of FITC-labelled BAK BH3 peptide to 6His-MBP tagged recombinant human MCL-1 (172 to 327 residues) expressed in Escherichia coli assessed as inhibition constant to Ki for binding affinity to BCL-xL (unknown origin) assessed as inhibition constant
Bcl-2-like protein 1 = Bcl-2-like protein 1 (Homo sapiens, UniProt Q07817); assay: Binding affinity to BCL-xL (unknown origin) assessed as inhibition constant
Sequence of Bcl-2-like protein 1 (Q07817 whole entry, the tested form may be a part): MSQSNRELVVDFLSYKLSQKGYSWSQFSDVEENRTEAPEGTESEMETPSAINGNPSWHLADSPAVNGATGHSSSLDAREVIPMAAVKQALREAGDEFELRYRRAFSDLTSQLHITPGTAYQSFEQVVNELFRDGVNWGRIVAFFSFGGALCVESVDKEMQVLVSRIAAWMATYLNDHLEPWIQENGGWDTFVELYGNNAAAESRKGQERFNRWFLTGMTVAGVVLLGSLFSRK

Homo sapiens [2] = species: Homo sapiens; assay: Selectivity index, ratio of Ki for inhibition of FITC-labelled BAK BH3 peptide to MCL-1 (172 to 327 residues) (unknown origin) assessed as inhibition constant to Ki for binding affinity to BCL-xL (unknown origin) assessed as inhibition constant
[3] = target: T1, Induced myeloid leukemia cell differentiation protein Mcl-1 (Homo sapiens, UniProt Q07820); assay: Inhibition of FITC-labelled BAK BH3 peptide to 6His-MBP tagged recombinant human MCL-1 (172 to 327 residues) expressed in Escherichia coli assessed as inhibition constant by fluorescence polarization competition assay
T1 sequence (Q07820 whole entry, the tested form may be a part): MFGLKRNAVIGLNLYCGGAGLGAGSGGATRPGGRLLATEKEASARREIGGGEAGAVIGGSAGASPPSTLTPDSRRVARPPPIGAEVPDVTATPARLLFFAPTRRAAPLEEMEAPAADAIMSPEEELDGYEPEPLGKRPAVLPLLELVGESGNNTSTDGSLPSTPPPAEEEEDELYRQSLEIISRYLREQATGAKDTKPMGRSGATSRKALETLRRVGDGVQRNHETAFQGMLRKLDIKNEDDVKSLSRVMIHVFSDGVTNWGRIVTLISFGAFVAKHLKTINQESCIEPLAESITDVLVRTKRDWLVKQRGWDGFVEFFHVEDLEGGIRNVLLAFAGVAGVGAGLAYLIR
Method in brief: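 Fluorescence polarization competition: compounds titrated into a mixture of MCL-1 (residues 172–327) and FITC-labelled BAK BH3 peptide. Displacement of the peptide was followed by the change in polarization, and Ki was derived from the competition titration.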

[4] = target: T1, Induced myeloid leukemia cell differentiation protein Mcl-1; assay: Binding affinity to MCL-1 (unknown origin) assessed as inhibition constant

Ratio Ki (Homo sapiens [1])	Ki (Bcl-2-like protein 1)	Structure (SMILES)	also measured
1.06	49.3 µM	CC(C)CN(c1ccc(O)c(C(=O)O)c1)S(=O)(=O)c1ccccc1	–
1.59	–	CC(C)CN(c1ccc(O)c(C(=O)O)c1)S(=O)(=O)c1ccc(-c2ccccc2)cc1	–
3.12	–	CC(C)CN(c1ccc(C(=O)O)c(O)c1)S(=O)(=O)c1ccc2ccccc2c1	–
0.8	–	CC(C)CN(c1ccc(C(=O)O)c(O)c1)S(=O)(=O)c1ccccc1	–
5.94	–	CC(C)CN(c1ccc(O)c(C(=O)O)c1)S(=O)(=O)c1ccc2ccccc2c1	–

Further lines, the compound ahead of its results:

Structure (SMILES)	Ratio Ki (Homo sapiens [1])	Ki (Bcl-2-like protein 1)	also measured
CC(C)CN(c1ccc(C(=O)O)c(O)c1)S(=O)(=O)c1ccc(Oc2ccccc2)cc1	3.12	–	–
Cc1cc(Oc2ccc(S(=O)(=O)N(Cc3ccccc3)c3ccc(C(=O)O)c(O)c3)cc2)cc(C)c1Cl	2.65	–	–
Cc1cc(Oc2ccc(S(=O)(=O)N(CC(C)C)c3ccc(O)c(C(=O)O)c3)cc2)cc(C)c1Cl	4.96	–	–
Cc1cc(Oc2ccc(S(=O)(=O)N3CC(C(=O)O)Cc4ccccc43)cc2)cc(C)c1Cl (racemic)	–	5.01 µM	Ratio Ki (Homo sapiens [2]): 42
CC(C)CN(c1ccc(C(=O)O)c(O)c1)S(=O)(=O)c1ccc(-c2ccccc2)cc1	2.63	–	–
Cc1cc(Oc2ccc(S(=O)(=O)N(CC(C)C)c3ccc(C(=O)O)c(O)c3)cc2)cc(C)c1Cl	2.09	1.63 µM	Ki [3]: 0.778 µM
Cc1cc(Oc2ccc(S(=O)(=O)N(c3ccc(C(=O)O)c(O)c3)C3CCCC3)cc2)cc(C)c1Cl	1.08	1.91 µM	Ki [3]: 1.76 µM
Cc1cc(Oc2ccc(S(=O)(=O)N3CCCc4cc(C(=O)O)ccc43)cc2)cc(C)c1Cl	–	3.56 µM	Ki [4]: 2.73 µM

From ChEMBL document CHEMBL5230167, “Discovery of N-sulfonylated aminosalicylic acids as dual MCL-1/BCL-xL inhibitors” (RSC Med Chem, 2023)
